Laboratory results published in ChEMBL document CHEMBL1128208, “(3SR,4aRS,6SR,8aRS)-6-(1H-tetrazol-5-yl)decahydroisoquinoline-3-carboxylic acid, a novel, competitive, systemically active NMDA and AMPA receptor antagonist” (J Med Chem, 1995).
Where “and” joins values, the source holds several entries; their conditions need not be identical. Equal values may be shown once.

Tests used:
[1] = species on record: Rattus norvegicus; test: Compound was evaluated against compound induced depolarization of NMDA receptor in rat cortical slice preparation; type: functional
Method in brief: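 Cortical slice preparation in which depolarization was induced by 40 μM NMDA. Antagonism was measured as inhibition of this depolarization, and […].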

[2] = Compound was evaluated for high binding affinity towards glycine site on the NMDA receptor; set-up: species or system Rattus norvegicus
[3] = species on record: Xenopus sp.; test: Compound was evaluated for blocking of depolarization induced by 30 uM AMPA in xenopus oocytes injected with rat brain m-RNA; type: functional, frog
[4] = biological target: Glutamate receptor ionotropic AMPA (Homo sapiens, UniProt P42261+P42262+P42263+P48058); test: Binding affinity against Ionotropic glutamate receptor AMPA using [3H]AMPA as a radioligand; type: protein-complex assay
[5] = species on record: Xenopus sp.; test: Compound was evaluated for blocking of depolarization induced by 30 uM NMDA in xenopus oocytes injected with rat brain m-RNA
[6] = species on record: Rattus norvegicus; test: Inhibitory activity against compound induced depolarization of NMDA receptor in rat cortical slice preparation; type: functional
Method in brief: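 Cortical slice preparation. Depolarizations evoked by 40 μM NMDA; the value is the IC50 for inhibition of the NMDA response.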

[7] = biological target: Glutamate NMDA receptor; test: Binding affinity against NMDA receptor using [3H]-CGS- 19755 as a radioligand in rat
Method in brief: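 Displacement of the selective NMDA-site radioligand [3H]CGS 19755. Run in triplicate unless otherwise indicated; IC50 reported.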

[8] = species on record: Rattus norvegicus; test: Inhibitory activity against compound induced depolarization of Kainic acid receptor in rat cortical slice preparation; type: functional
Method in brief: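 Cortical slice depolarizations evoked by 10 μM kainic acid. Test compound at concentrations up to 100 μM; the value is the IC50 for inhibition.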

[9] = species on record: Rattus norvegicus; test: Inhibitory activity against compound induced depolarization of AMPA receptor in rat cortical slice preparation; type: functional
Method in brief: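 Cortical slice preparation. Depolarizations evoked by 40 μM AMPA or 40 μM quisqualic acid (QUIS); the value is the IC50 for inhibition of the agonist response.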

[10] = biological target: Glutamate receptor ionotropic kainate; test: Binding affinity against Ionotropic glutamate receptor kainate using [3H]-Kainic acid as a radioligand; type: protein-complex assay
Method in brief: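 Displacement of [3H]kainic acid from kainate receptor sites. Run in triplicate unless otherwise indicated; IC50 reported.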

[11] = Binding affinity towards glycine site on the NMDA receptor was determined; set-up: species or system Rattus norvegicus

Structure (SMILES) | IC50 [4] [µM] | IC50 ([6]; Rattus norvegicus) [µM] | IC50 [7] [µM] | IC50 [8] [µM] | IC50 ([9]; Rattus norvegicus) [µM] | IC50 [10] [µM] | IC50 [6] [µM] | IC50 [9] [µM] | further results
O=C1Nc2cc(Cl)ccc2CC1[N+](=O)[O-] (centres undefined) | – | – | – | – | – | – | – | – | KbS [1]: 6.7 µM and 9.2 µM; IC50 [2]: 410 nM
O=[N+]([O-])c1ccc2cc(NS(=O)(=O)C(F)(F)F)c(O)nc2c1 | – | – | – | – | – | – | – | – | Ki [3]: 370 nM; Ki [4]: 600 nM; Ki [5]: 620 nM
O=C(O)[C@H]1CC[C@H]2CN[C@H](C(=O)O)C[C@H]2C1 (racemic) | > 100 | > 100 | > 100 | > 100 | > 100 | – | – | – | –
O=C(O)[C@@H]1C[C@H]2C[C@@H](c3nnn[nH]3)CC[C@H]2CN1 (racemic) | 12.8 | – | 1.6 | > 100 | – | 31.8 | 7.5 | 40.9 | –
O=C(O)[C@@H]1C[C@H]2C[C@H](c3nnn[nH]3)CC[C@H]2CN1 (racemic) | > 100 | 65 | 38.4 | – | > 100 | > 100 | – | – | –
O=C(O)[C@@H]1C[C@H]2C[C@@H](Cc3nnn[nH]3)CC[C@H]2CN1 (racemic) | 84.5 | 1.4 | 0.82 | > 100 | > 100 | > 100 | – | – | –
O=C(O)[C@@H]1C[C@H]2C[C@@H](CCc3nn[nH]n3)CC[C@H]2CN1 (racemic) [TEZAMPANEL ANHYDROUS] | – | 61.3 | 26.4 | 31.7 | 6 | 247 | – | – | –
O=C(O)[C@@H]1C[C@H]2C[C@@H](c3nnn[nH]3)CC[C@H]2CN1 (stereo in doubt; (+)-6) | > 100 | – | > 100 | – | – | > 100 | > 100 | > 100 | –
O=C(O)[C@@H]1C[C@H]2C[C@@H](c3nnn[nH]3)CC[C@H]2CN1 (stereo in doubt; (-)-6) | 5.7 | – | 1 | – | – | 21 | 4.1 | 13.2 | –
O=[N+]([O-])c1cc2nc(O)c(O)nc2cc1[N+](=O)[O-] [DNQX] | – | – | – | – | – | – | – | – | Ki [4]: 360 nM; Ki [11]: 390 nM
